{
  "source": "ChEMBL document CHEMBL2439973",
  "about": "“Discovery of VU0409106: A negative allosteric modulator of mGlu5 with activity in a mouse model of anxiety” (Bioorg Med Chem Lett, 2013)",
  "key": {"[1]": {"molecular_target": "Sodium-dependent serotonin transporter (Homo sapiens) (UniProt P31645)", "assay": "Displacement of [3H]-Paroxetine from human recombinant SERT expressed in HEK293 cells at 10 uM relative to control", "format": "cell-based"}, "[2]": {"molecular_target": "Sodium-dependent noradrenaline transporter (Homo sapiens) (UniProt P23975)", "assay": "Displacement of [125I]-RTI-55 from human recombinant NET expressed in MDCK cells at 10 uM relative to control", "format": "cell-based", "summary_of_the_method": "(§1)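 Tested once at 10 μM in a commercial radioligand binding panel of 68 GPCRs, ion channels, kinases and transporters. Activity is given as displacement of each radioligand relative to control.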"}, "Rattus norvegicus [3]": {"organism": "Rattus norvegicus", "assay": "Displacement of [3H]-GABA from GABA transporter in rat cerebral cortex at 10 uM relative to control", "format": "tissue-based", "summary_of_the_method": "as §1"}, "[4]": {"molecular_target": "Sodium-dependent dopamine transporter (Homo sapiens) (UniProt Q01959)", "sequence (Q01959 whole entry)": "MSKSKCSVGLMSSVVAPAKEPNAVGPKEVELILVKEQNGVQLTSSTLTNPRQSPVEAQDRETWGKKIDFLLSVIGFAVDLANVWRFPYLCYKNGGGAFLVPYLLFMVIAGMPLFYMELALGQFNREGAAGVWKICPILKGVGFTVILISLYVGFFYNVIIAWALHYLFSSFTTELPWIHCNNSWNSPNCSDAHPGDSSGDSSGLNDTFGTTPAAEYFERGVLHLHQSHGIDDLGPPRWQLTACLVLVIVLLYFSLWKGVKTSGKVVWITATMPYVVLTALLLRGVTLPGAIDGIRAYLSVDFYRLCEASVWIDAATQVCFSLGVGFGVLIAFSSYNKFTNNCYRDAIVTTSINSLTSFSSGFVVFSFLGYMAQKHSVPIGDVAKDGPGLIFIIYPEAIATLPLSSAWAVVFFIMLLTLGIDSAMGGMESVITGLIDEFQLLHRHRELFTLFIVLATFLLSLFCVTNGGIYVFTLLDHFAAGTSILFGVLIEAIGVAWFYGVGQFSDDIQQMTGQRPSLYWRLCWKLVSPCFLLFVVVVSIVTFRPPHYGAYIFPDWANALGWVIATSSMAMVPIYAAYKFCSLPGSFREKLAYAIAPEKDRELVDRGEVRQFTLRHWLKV", "assay": "Displacement of [125I]-RTI-55 from human recombinant DAT expressed in CHO-K1 cells at 10 uM relative to control", "format": "cell-based", "summary_of_the_method": "as §1"}, "[5]": {"molecular_target": "Substance-P receptor (Homo sapiens) (UniProt P25103)", "sequence (P25103 whole entry)": "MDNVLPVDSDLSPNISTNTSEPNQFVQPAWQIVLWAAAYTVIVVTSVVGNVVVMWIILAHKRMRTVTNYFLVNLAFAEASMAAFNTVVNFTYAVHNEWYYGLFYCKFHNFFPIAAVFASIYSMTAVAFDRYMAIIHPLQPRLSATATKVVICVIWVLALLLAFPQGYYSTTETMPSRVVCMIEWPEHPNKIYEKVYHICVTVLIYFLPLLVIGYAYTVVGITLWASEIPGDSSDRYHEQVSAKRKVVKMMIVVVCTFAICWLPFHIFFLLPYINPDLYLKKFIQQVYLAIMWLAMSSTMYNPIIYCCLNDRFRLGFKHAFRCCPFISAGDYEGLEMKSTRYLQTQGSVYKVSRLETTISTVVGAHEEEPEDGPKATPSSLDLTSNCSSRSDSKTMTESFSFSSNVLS", "assay": "Displacement of [3H]-Substance P from human recombinant tachykinin NK1 receptor expressed in CHO cells at 10 uM relative to control", "format": "cell-based"}, "[6]": {"molecular_target": "5-hydroxytryptamine receptor 1A (Homo sapiens) (UniProt P08908)", "sequence (P08908 whole entry)": "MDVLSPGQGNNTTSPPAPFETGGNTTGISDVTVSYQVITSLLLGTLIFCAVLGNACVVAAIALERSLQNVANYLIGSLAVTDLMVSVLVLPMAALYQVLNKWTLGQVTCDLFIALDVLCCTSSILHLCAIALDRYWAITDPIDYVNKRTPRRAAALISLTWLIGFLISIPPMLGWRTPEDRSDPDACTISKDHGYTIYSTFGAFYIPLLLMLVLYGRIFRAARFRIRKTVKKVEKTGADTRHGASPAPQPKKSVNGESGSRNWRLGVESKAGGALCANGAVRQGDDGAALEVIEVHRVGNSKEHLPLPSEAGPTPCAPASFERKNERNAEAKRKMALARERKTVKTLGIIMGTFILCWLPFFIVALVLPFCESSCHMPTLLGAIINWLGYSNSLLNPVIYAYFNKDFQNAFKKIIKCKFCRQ", "assay": "Displacement of [3H]-8-OH-DPAT from human recombinant 5-HT1A receptor expressed in CHO-K1 cells at 10 uM relative to control", "format": "cell-based", "summary_of_the_method": "as §1"}, "[7]": {"molecular_target": "5-hydroxytryptamine receptor 3A (Homo sapiens) (UniProt P46098)", "assay": "Displacement of [3H]-GR-65630 from human recombinant 5-HT3 receptor expressed in HEK293 cells at 10 uM relative to control", "format": "cell-based", "summary_of_the_method": "as §1"}, "Rattus norvegicus [8]": {"organism": "Rattus norvegicus", "assay": "Displacement of [35S]-ATP-alpha-S from purinergic P2Y receptor in rat brain at 10 uM relative to control", "format": "tissue-based", "summary_of_the_method": "as §1"}, "Mus musculus": {"organism": "Mus musculus", "assay": "Displacement of [3H]-PDBu from phorbol ester receptor in mouse brain at 10 uM relative to control", "format": "tissue-based", "summary_of_the_method": "as §1"}, "[9]": {"molecular_target": "Mu-type opioid receptor (Homo sapiens) (UniProt P35372)", "assay": "Displacement of [3H]-Diprenorphine from human recombinant mu opioid receptor expressed in CHO-K1 cells at 10 uM relative to control", "format": "cell-based", "summary_of_the_method": "as §1"}, "[10]": {"molecular_target": "Kappa-type opioid receptor (Homo sapiens) (UniProt P41145)", "assay": "Displacement of [3H]-Diprenorphine from human recombinant kappa receptor expressed in HEK293 cells at 10 uM relative to control", "format": "cell-based", "summary_of_the_method": "as §1"}, "[11]": {"molecular_target": "Acetylcholine receptor subunit alpha (Homo sapiens) (UniProt P02708)", "assay": "Displacement of [125I]-alpha-Bungarotoxin from nicotinic acetylcholine alpha1 receptor bungarotoxin binding site in human RD cells at 10 uM relative to control", "format": "cell-based", "summary_of_the_method": "as §1"}, "[12]": {"molecular_target": "Muscarinic acetylcholine receptor M1 (Homo sapiens) (UniProt P11229)", "assay": "Displacement of [3H]-N-Methylscopolamine from human recombinant muscarinic M1 receptor expressed in CHO-K1 cells at 10 uM relative to control", "format": "cell-based", "summary_of_the_method": "as §1"}, "CHO-K1": {"tested_on": "CHO-K1", "assay": "Displacement of [125I]-2-Iodomelatonin from human recombinant MT1 receptor expressed in CHO-K1 cells at 10 uM relative to control", "format": "cell-based", "summary_of_the_method": "as §1"}, "[13]": {"molecular_target": "Cysteinyl leukotriene receptor 1 (Homo sapiens) (UniProt Q9Y271)", "assay": "Displacement of [3H]-LTD4 from human recombinant leukotriene cysteinyl CysLT1 receptor expressed in CHO-K1 cells at 10 uM relative to control", "format": "cell-based", "summary_of_the_method": "as §1"}, "[14]": {"molecular_target": "Histamine H1 receptor (Homo sapiens) (UniProt P35367)", "assay": "Displacement of [3H]-Pyrilamine from human recombinant histamine H1 receptor expressed in CHO-K1 cells at 10 uM relative to control", "format": "cell-based"}, "[15]": {"molecular_target": "Histamine H3 receptor (Homo sapiens) (UniProt Q9Y5N1)", "assay": "Displacement of [3H]-N(-)-alpha-Methylhistamine from human recombinant histamine H3 receptor expressed in CHO-K1 cells at 10 uM relative to control", "format": "cell-based", "summary_of_the_method": "as §1"}, "[16]": {"molecular_target": "Glutamate NMDA receptor (Rattus norvegicus) (UniProt P35439+Q00959+Q00960+Q00961+Q62645+Q8VHN2+Q9R1M7)", "assay": "Displacement of [3H]-TCP from NMDA receptor phencyclidine binding site in rat cerebral cortex at 10 uM relative to control", "format": "tissue-based"}, "Rattus norvegicus [17]": {"organism": "Rattus norvegicus", "assay": "Displacement of [3H]-Kainic acid from kainate receptor in cerebellum-less rat brain homogenate at 10 uM relative to control", "format": "tissue-based", "summary_of_the_method": "as §1"}, "[18]": {"molecular_target": "Gamma-aminobutyric acid type B receptor subunit 1 (Homo sapiens) (UniProt Q9UBS5)", "assay": "Displacement of [3H]-CGP-54626 from human recombinant GABAB1A receptor expressed in CHO cells at 10 uM relative to control", "format": "cell-based", "summary_of_the_method": "as §1"}, "[19]": {"molecular_target": "Glucocorticoid receptor (Homo sapiens) (UniProt P04150)", "assay": "Displacement of [3H]-Dexamethasone from human recombinant glucocorticoid receptor at 10 uM relative to control", "summary_of_the_method": "as §1"}, "Rattus norvegicus [20]": {"organism": "Rattus norvegicus", "assay": "Displacement of [3H]-Flunitrazepam from central-type GABAA receptor flunitrazepam binding site in cerebellum-less rat brain homogenate at 10 uM relative to control", "format": "tissue-based", "summary_of_the_method": "as §1"}, "[21]": {"molecular_target": "Epidermal growth factor receptor (Homo sapiens) (UniProt P00533)", "assay": "Displacement of [125I]-EGF from epidermal growth factor receptor in human A431 cells at 10 uM relative to control", "format": "cell-based", "conditions": "A-431", "summary_of_the_method": "as §1"}, "[22]": {"molecular_target": "D(1A) dopamine receptor (Homo sapiens) (UniProt P21728)", "assay": "Displacement of [3H]-SCH-23390 from human recombinant dopamine D1 receptor expressed in CHO cells at 10 uM relative to control", "format": "cell-based"}, "[23]": {"molecular_target": "D(3) dopamine receptor (Homo sapiens) (UniProt P35462)", "assay": "Displacement of [3H]-Spiperone from human recombinant dopamine D3 receptor expressed in CHO cells at 10 uM relative to control", "format": "cell-based"}, "[24]": {"molecular_target": "Alpha-1B adrenergic receptor (Rattus norvegicus) (UniProt P15823)", "sequence (P15823 whole entry)": "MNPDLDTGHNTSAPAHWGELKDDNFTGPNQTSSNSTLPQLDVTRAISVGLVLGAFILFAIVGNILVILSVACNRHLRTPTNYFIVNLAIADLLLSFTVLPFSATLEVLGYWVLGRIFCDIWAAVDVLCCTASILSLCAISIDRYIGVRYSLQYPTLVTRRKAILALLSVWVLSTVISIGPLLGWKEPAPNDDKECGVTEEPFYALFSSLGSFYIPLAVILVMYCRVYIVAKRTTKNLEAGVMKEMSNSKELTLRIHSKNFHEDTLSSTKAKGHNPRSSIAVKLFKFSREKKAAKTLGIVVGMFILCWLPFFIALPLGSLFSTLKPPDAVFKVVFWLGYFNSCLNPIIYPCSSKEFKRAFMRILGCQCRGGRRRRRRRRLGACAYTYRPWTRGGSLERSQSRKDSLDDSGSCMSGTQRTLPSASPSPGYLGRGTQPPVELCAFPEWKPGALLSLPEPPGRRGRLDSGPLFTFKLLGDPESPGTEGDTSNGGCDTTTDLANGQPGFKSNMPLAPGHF", "assay": "Displacement of [3H]-Prazosin from adrenergic alpha1B receptor in rat liver at 10 uM relative to control"}, "[25]": {"molecular_target": "Alpha-1A adrenergic receptor (Rattus norvegicus) (UniProt P43140)", "sequence (P43140 whole entry)": "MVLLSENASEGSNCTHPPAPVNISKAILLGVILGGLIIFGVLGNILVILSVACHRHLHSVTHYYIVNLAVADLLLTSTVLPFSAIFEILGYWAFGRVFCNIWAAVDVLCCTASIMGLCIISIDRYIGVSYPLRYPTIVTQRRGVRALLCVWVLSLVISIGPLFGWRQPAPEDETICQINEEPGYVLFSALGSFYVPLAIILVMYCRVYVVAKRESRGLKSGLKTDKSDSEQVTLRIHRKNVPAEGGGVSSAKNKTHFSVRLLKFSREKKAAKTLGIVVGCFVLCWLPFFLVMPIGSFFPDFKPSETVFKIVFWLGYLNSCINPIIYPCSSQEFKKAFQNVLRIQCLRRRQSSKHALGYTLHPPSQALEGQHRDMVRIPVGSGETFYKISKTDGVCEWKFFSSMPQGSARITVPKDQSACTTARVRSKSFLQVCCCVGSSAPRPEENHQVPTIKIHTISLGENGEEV", "assay": "Displacement of [3H]-Prazosin from adrenergic alpha1A receptor in rat submaxillary gland at 10 uM relative to control", "format": "tissue-based"}, "[26]": {"molecular_target": "Metabotropic glutamate receptor 8 (Rattus norvegicus) (UniProt P70579)", "sequence (P70579 whole entry)": "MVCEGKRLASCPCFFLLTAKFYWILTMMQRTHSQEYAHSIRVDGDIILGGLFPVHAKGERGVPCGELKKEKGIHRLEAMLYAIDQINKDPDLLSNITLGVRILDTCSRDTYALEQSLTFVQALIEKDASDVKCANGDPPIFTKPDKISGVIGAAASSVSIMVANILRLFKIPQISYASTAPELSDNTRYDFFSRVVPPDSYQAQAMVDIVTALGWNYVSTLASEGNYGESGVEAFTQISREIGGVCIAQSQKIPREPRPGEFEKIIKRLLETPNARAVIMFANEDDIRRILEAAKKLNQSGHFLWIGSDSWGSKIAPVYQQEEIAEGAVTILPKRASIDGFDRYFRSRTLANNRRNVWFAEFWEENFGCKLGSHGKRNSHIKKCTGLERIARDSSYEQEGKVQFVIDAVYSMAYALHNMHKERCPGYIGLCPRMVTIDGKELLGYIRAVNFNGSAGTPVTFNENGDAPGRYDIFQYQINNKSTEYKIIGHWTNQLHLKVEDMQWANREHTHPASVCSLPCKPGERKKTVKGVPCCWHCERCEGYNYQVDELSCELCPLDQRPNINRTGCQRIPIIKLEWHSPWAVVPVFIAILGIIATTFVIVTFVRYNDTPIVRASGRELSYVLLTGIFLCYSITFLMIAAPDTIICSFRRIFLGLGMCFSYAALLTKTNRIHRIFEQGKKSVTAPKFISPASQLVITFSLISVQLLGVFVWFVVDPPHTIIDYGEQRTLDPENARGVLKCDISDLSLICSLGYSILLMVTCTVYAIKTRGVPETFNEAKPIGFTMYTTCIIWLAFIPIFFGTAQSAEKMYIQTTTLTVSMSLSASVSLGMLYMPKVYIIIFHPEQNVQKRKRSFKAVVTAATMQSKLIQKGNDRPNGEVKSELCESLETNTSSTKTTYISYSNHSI", "assay": "Allosteric modulation of rat mGlu8 receptor expressed in HEK293 cells coexpressing G protein-activated inward rectifier potassium channel assessed as effect on glutamate-induced thallium flux at 10 uM", "format": "cell-based"}, "[27]": {"molecular_target": "Metabotropic glutamate receptor 4 (Rattus norvegicus) (UniProt P31423)", "assay": "Allosteric modulation of rat mGlu4 receptor expressed in HEK293 cells coexpressing G protein-activated inward rectifier potassium channel assessed as effect on glutamate-induced thallium flux at 10 uM", "format": "cell-based"}, "[28]": {"molecular_target": "Metabotropic glutamate receptor 3 (Rattus norvegicus) (UniProt P31422)", "sequence (P31422 23-879 limits assumed)": "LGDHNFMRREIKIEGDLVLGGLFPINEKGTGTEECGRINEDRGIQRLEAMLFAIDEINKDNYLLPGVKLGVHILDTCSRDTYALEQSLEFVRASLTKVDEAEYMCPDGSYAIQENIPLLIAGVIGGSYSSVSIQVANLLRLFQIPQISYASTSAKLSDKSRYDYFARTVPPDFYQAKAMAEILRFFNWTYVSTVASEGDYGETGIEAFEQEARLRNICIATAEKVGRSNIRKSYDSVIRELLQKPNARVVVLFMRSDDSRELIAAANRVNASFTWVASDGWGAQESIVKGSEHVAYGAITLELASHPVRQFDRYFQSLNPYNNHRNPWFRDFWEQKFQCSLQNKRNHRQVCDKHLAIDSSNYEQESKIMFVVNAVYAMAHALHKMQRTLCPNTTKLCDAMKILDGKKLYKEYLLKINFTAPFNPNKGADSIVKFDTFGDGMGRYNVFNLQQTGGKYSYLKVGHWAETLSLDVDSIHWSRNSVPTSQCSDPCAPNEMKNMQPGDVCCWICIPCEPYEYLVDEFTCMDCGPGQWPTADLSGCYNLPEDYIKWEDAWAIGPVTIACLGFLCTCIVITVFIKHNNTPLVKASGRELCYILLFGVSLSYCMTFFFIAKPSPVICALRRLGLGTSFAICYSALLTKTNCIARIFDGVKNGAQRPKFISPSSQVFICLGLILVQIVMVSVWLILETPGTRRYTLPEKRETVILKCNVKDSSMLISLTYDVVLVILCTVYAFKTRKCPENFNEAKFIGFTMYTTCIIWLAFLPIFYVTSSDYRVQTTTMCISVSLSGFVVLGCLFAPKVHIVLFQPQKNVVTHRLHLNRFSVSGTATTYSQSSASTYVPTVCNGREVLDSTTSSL", "assay": "Allosteric modulation of rat mGlu3 receptor expressed in HEK293 cells coexpressing G protein-activated inward rectifier potassium channel assessed as effect on glutamate-induced thallium flux at 10 uM", "format": "cell-based"}, "[29]": {"molecular_target": "Metabotropic glutamate receptor 2 (Rattus norvegicus) (UniProt P31421)", "sequence (P31421 19-872 limits assumed)": "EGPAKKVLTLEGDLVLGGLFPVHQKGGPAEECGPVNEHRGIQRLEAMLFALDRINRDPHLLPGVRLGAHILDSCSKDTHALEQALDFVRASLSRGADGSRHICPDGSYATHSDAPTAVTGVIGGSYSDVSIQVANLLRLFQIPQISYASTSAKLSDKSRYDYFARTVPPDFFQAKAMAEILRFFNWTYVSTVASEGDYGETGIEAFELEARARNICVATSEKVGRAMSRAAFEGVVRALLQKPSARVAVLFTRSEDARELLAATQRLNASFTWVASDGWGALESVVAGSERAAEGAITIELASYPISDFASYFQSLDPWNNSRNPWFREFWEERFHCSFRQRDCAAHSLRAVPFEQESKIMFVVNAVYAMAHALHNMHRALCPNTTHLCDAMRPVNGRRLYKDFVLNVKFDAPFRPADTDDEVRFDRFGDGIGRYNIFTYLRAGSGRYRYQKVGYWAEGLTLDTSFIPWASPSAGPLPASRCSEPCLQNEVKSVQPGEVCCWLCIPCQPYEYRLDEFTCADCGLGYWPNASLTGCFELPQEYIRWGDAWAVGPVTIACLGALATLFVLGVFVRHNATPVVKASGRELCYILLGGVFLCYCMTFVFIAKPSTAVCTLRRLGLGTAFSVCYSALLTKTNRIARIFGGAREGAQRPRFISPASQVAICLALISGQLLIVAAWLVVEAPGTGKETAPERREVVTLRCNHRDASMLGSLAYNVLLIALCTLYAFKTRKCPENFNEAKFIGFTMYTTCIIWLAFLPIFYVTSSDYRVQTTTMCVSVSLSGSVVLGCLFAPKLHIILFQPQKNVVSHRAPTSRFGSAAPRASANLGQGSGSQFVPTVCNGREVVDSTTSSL", "assay": "Allosteric modulation of rat mGlu2 receptor expressed in HEK293 cells coexpressing G protein-activated inward rectifier potassium channel assessed as effect on glutamate-induced thallium flux at 10 uM", "format": "cell-based"}, "[30]": {"assay": "Ratio of drug level in brain to plasma in CD-1 mouse at 10 mg/kg, ip by LC-MS/MS analysis", "format": "ADME, organism-based", "set-up": "dose 10 mg/kg, route intraperitoneal", "conditions": "brain and plasma, read-out: BPR"}},
  "note": "Active and inactive are the calls of the source. The rule behind the calls is not given here.",
  "data": [
    {"smiles": "Cc1csc(NC(=O)c2cc(F)cc(Oc3cncnc3)c2)n1", "values": [
      {"measurement": "inhibition", "setting": "[1]", "result": "> 35", "unit": "%"},
      {"measurement": "inhibition", "setting": "[2]", "result": "> 35", "unit": "%"},
      {"measurement": "inhibition", "setting": "Rattus norvegicus [3]", "result": "> 35", "unit": "%"},
      {"measurement": "inhibition", "setting": "[4]", "result": "> 35", "unit": "%"},
      {"measurement": "inhibition", "setting": "[5]", "result": "> 35", "unit": "%"},
      {"measurement": "inhibition", "setting": "[6]", "result": "> 35", "unit": "%"},
      {"measurement": "inhibition", "setting": "[7]", "result": "> 35", "unit": "%"},
      {"measurement": "inhibition", "setting": "Rattus norvegicus [8]", "result": "> 35", "unit": "%"},
      {"measurement": "inhibition", "setting": "Mus musculus", "result": "> 35", "unit": "%"},
      {"measurement": "inhibition", "setting": "[9]", "result": "> 35", "unit": "%"},
      {"measurement": "inhibition", "setting": "[10]", "result": "> 35", "unit": "%"},
      {"measurement": "inhibition", "setting": "[11]", "result": "> 35", "unit": "%"},
      {"measurement": "inhibition", "setting": "[12]", "result": "> 35", "unit": "%"},
      {"measurement": "inhibition", "setting": "CHO-K1", "result": "> 35", "unit": "%"},
      {"measurement": "inhibition", "setting": "[13]", "result": "> 35", "unit": "%"},
      {"measurement": "inhibition", "setting": "[14]", "result": "> 35", "unit": "%"},
      {"measurement": "inhibition", "setting": "[15]", "result": "> 35", "unit": "%"},
      {"measurement": "inhibition", "setting": "[16]", "result": "> 35", "unit": "%"},
      {"measurement": "inhibition", "setting": "Rattus norvegicus [17]", "result": "> 35", "unit": "%"},
      {"measurement": "inhibition", "setting": "[18]", "result": "> 35", "unit": "%"},
      {"measurement": "inhibition", "setting": "[19]", "result": "> 35", "unit": "%"},
      {"measurement": "inhibition", "setting": "Rattus norvegicus [20]", "result": "> 35", "unit": "%"},
      {"measurement": "inhibition", "setting": "[21]", "result": "> 35", "unit": "%"},
      {"measurement": "inhibition", "setting": "[22]", "result": "> 35", "unit": "%"},
      {"measurement": "inhibition", "setting": "[23]", "result": "> 35", "unit": "%"},
      {"measurement": "inhibition", "setting": "[24]", "result": "> 35", "unit": "%"},
      {"measurement": "inhibition", "setting": "[25]", "result": "> 35", "unit": "%"},
      {"measurement": "Activity", "setting": "[26]", "result": "inactive"},
      {"measurement": "Activity", "setting": "[27]", "result": "inactive"},
      {"measurement": "Activity", "setting": "[28]", "result": "inactive"},
      {"measurement": "Activity", "setting": "[29]", "result": "inactive"},
      {"measurement": "Kp", "setting": "[30]", "result": 0.99}
    ]}
  ]
}
